Source: ChEMBL document CHEMBL1130100, “Stabilized analogs of thymopentin. 3. Evaluation of ketomethylene pseudopeptides for antiarthritic properties” (1997)
“And” between values parts separate entries of the source, which are not always exact repeats. Equal values may be shown once.

How the values were obtained:
Assay type in all cases: functional
Rattus norvegicus [1] = test: extent of paw swelling following treatment with the compound in the rat adjuvant arthritis model observed on day 12 at 0.050 mg/kg dose; settings: dose 0.05 mg/kg
In short: (§1)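 Rat adjuvant arthritis with iv dosing every second day, starting 2 days before the adjuvant/antigen challenge. Initial doses ranged 0.05 to 0.50 mg/kg, eight rats per dose. Each hind paw was measured by caliper. Swelling minus age-matched normal paw, expressed as % of untreated animals.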

Mus musculus [2] = test: On set and incidence of arthritis in the Mouse Type II collagen model at 0.5 dose mg/kg on day 40, expressed as ratio of number treated to that of control
In short: (§2)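 DBA/1 Lac mice sensitized with bovine type II collagen (100 μg) in Freund's complete adjuvant, ip boost (100 μg) on day 21. Freshly dissolved compound in sterile saline was given iv every second day, day 19 through day 40, groups of 12. A mouse was scored arthritic if erythema or edema was present on any digit, paw or appendage. Incidence reported as number positive of 12.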

Rattus norvegicus [3] = test: extent of paw swelling following treatment with the compound in the rat adjuvant arthritis model observed on day 16 at 0.050 mg/kg dose; settings: dose 0.05 mg/kg; in short: as §1
Rattus norvegicus [4] = test: extent of paw swelling following treatment with the compound in the rat adjuvant arthritis model observed on day 19 at 0.050 mg/kg dose; settings: dose 0.05 mg/kg; in short: as §1
Mus musculus [5] = test: Extent of paw swelling after treatment with thymopentin-5 (TP-5) compound in the Mouse Type II collagen arthritis at 1 mg/kg on day 30.; settings: 1 mg/kg
In short: (§3)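 DBA/1 Lac mice immunized with bovine type II collagen (100 μg) in Freund's complete adjuvant at four to six back sites, then boosted ip (100 μg) on day 21. Dosing was iv in sterile saline every second day from day 19 through day 40, 12 mice per dose. Each hind paw was measured by caliper. Result given as % of untreated swelling after subtracting age-matched normal paw.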

Mus musculus [6] = test: On set and incidence of arthritis in the Mouse Type II collagen model at 0.5 dose mg/kg on day 44, expressed as ratio of number treated to that of control; in short: as §2
Mus musculus [7] = test: 60 Extent of paw swelling after treatment with thymopentin-5 (TP-5) compound in the Mouse Type II collagen arthritis at a dosage of 1.0 mg/kg on day 30; in short: as §3
Mus musculus [8] = test: On set and incidence of arthritis in the Mouse Type II collagen model at 0.5 dose mg/kg on day 37, expressed as ratio of number treated to that of control; in short: as §2
Mus musculus [9] = test: On set and incidence of arthritis in the Mouse Type II collagen model following 0.5 mg/kg on day 30.; in short: as §2
Rattus norvegicus [10] = test: extent of paw swelling following treatment with the compound in the rat adjuvant arthritis model observed on day 12 at 0.50 mg/kg dose; settings: dose 0.5 mg/kg; in short: as §1
Mus musculus [11] = test: Extent of paw swelling after treatment with thymopentin-5 (TP-5) compound in the Mouse Type II collagen arthritis at a dosage of 0.03 mg/kg on day 30; in short: as §3
Rattus norvegicus [12] = test: extent of paw swelling following treatment with the compound in the rat adjuvant arthritis model observed on day 19 at 0.50 mg/kg dose; settings: dose 0.5 mg/kg; in short: as §1
Rattus norvegicus [13] = test: extent of paw swelling following treatment with the compound in the rat adjuvant arthritis model observed on day 16 at 0.50 mg/kg dose; settings: dose 0.5 mg/kg; in short: as §1
Mus musculus [14] = test: (§4) Extent of paw swelling after treatment with thymopentin-5 (TP-5) compound in the Mouse Type II collagen arthritis at a dosage of 1.0 mg/kg on day 44; in short: as §3
Mus musculus [15] = test: as §4; in short: as §3; remark: listed apart in the source

| Structure (SMILES) | Paw swelling (Rattus norvegicus [1]) | No. of mice (Mus musculus [2]) | Paw swelling (Rattus norvegicus [3]) | Paw swelling (Rattus norvegicus [4]) | Paw swelling (Mus musculus [5]) | No. of mice (Mus musculus [6]) | Paw swelling (Mus musculus [7]) | No. of mice (Mus musculus [8]) | No. of mice (Mus musculus [9]; 0.5 mg/kg) | Paw swelling (Rattus norvegicus [10]) | Paw swelling (Mus musculus [11]) | Paw swelling (Rattus norvegicus [12]) | Paw swelling (Rattus norvegicus [13]) | No. of mice (Mus musculus [9]) | Paw swelling (Mus musculus [14]) | Paw swelling (Mus musculus [15]) |
| --- | --- | --- | --- | --- | --- | --- | --- | --- | --- | --- | --- | --- | --- | --- | --- | --- |
| CCCC[C@@H](C(=O)N[C@@H](CC(=O)O)C(=O)N[C@H](C(=O)C[C@H](C(=O)O)C(C)C)C(C)C)N(C)C(=O)[C@@H](N)CCCN=C(N)N (stereo in doubt; 1m-A) | 0% | 7 | 80% | 45% | 73% and 58% | 7 | 60% | 6 | 3 |  |  |  |  |  |  |  |
| CC(C)[C@H](CC(=O)[C@H](CC(=O)O)NC(=O)[C@H](CCCCN)NC(=O)[C@@H](N)CCCN=C(N)N)C(=O)N[C@@H](Cc1ccccc1)C(=O)O (stereo in doubt; 3a-A) |  |  |  |  |  | 9 |  | 8 |  | 0% | 30% and 70% and 73% | 39% | 100% | 5 |  |  |
| CCCCC(CC(=O)[C@@H](N)CCCN=C(N)N)C(=O)N[C@@H](CC(=O)O)C(=O)NC(C(=O)C[C@H](C(=O)O)C(C)C)C(C)C (stereo in doubt; 1h-A) |  | 10 |  |  |  | 10 |  | 10 | 7 |  |  |  |  |  | 63% | 95% and 75% and 63% |
